Data taken from ChEMBL document CHEMBL4052832, “Selective Inhibitors of Human Neuraminidase 3” (J Med Chem, 2018).
≈ marks a conversion by molar mass, not a printed value. Blank lines part the entries; values can stand above or below the compound they belong to. Calls of active or inactive are those of the source. No cut-off for these calls is given here.

What was measured:
Sialidase-1 [1] = molecular target: T1, Sialidase-1 (Homo sapiens, UniProt Q99519); experiment: Inhibition of human CathA-IRES-6His-tagged NEU1 expressed in HEK293T cells using 4MU-NANA as substrate preincubated for 15 mins followed by substrate addition measured after 30 mins by fluorescence based assay; type: cell-based, HEK-293T
Sialidase-3 [2] = molecular target: T2, Sialidase-3 (Homo sapiens, UniProt Q9UQ49); experiment: Inhibition of human N-terminal MBP-fused NEU3 expressed in Escherichia coli using 4MU-NANA as substrate preincubated for 15 mins followed by substrate addition measured after 30 mins by fluorescence based assay
T2 sequence (Q9UQ49 whole entry): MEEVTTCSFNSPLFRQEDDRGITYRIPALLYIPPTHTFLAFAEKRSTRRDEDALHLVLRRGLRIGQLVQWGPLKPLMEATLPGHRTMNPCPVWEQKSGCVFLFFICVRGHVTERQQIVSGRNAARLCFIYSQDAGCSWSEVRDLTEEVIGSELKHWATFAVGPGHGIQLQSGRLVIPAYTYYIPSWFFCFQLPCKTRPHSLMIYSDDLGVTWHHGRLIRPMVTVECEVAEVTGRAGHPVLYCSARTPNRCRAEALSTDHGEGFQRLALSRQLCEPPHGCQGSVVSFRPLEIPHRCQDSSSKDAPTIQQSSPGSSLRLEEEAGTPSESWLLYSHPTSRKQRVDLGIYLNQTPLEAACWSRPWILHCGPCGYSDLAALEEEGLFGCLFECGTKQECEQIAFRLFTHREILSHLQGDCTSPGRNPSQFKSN

Sialidase-4 [3] = molecular target: T3, Sialidase-4 (Homo sapiens, UniProt Q8WWR8); experiment: Inhibition of human N-terminal MBP-fused NEU4 expressed in Escherichia coli using 4MU-NANA as substrate preincubated for 15 mins followed by substrate addition measured after 30 mins by fluorescence based assay
T3 sequence (Q8WWR8 whole entry): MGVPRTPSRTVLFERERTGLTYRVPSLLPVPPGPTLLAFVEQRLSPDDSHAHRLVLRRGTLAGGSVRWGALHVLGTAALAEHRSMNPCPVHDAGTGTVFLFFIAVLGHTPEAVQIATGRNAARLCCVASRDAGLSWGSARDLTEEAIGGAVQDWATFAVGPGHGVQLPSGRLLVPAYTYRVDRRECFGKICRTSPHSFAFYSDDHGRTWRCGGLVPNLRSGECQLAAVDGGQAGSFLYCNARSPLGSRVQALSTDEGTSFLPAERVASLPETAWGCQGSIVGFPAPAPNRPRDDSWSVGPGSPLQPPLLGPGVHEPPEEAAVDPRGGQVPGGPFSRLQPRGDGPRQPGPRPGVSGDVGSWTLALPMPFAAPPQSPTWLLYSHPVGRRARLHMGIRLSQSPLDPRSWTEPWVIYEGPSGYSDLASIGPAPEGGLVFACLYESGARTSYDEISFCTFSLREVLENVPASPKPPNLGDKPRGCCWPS

[4] = Kinetic solubility of compound in 0.9% NaCl at 10 mM incubated in supersonic bath for 30 mins measured after 24 hrs by LC-MS analysis; type: physicochemical; settings: read-out: Kinetic_solubility
Procedure, shortened: (§1)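 Kinetic solubility. 10 mM DMSO stock diluted 1:100 into 0.1 M Tris-HCl pH 7.4, Prisma HT buffer, or 0.9% NaCl in water (final 1% DMSO). Sonicated 30 min at 25 °C, equilibrated 24 h at 25 °C, filtered (0.2 μm), diluted in MeOH and analysed by LC-MS. Single measurements.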

[5] = Kinetic solubility of compound in Prisma HT 6.5 buffer at pH 7.4 at 10 mM incubated in supersonic bath for 30 mins measured after 24 hrs by LC-MS analysis; type: physicochemical; settings: pH 6.5, in the assay text read “at pH 6.5” for “at pH 7.4”, read-out: Kinetic_solubility; procedure, shortened: as §1
[6] = Kinetic solubility of compound in Tris-HCl buffer at pH 7.4 at 10 mM incubated in supersonic bath for 30 mins measured after 24 hrs by LC-MS analysis; type: physicochemical; procedure, shortened: as §1
[7] = Octanol-water partition coefficient, log D of compound at pH 7.4 at 10 uM after 2 hrs by LC-MS based shake flask analysis; type: physicochemical
Procedure, shortened: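 Shake-flask log D at pH 7.4. Octanol and 0.1 M Tris-HCl pH 7.4, mutually saturated. Compound at 10 μM in buffer with 0.1% DMSO, at two octanol:buffer ratios, each in triplicate.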

[8] = molecular target: Sialidase-1 (Mus musculus) (UniProt O35657); experiment: Inhibition of NEU1 in C57BL6 mouse brain homogenate assessed as residual activity at 50 uM using 4MU-NANA as substrate after 30 mins relative to control
Procedure, shortened: (§2)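 Brains from 12-week-old WT, neu1−/−, neu3−/− or neu3−/−neu4−/− mice, snap-frozen and homogenized in water; protein by Bradford. Acidic neuraminidase assayed at pH 4.6 using homogenate equal to 300 μg protein, inhibitor 0–150 μM and 200 μM 4MU-NANA, 37 °C for 30 min. Stopped with 0.4 M glycine pH 10.5. Activity relative to no-inhibitor, mean ± SD of 6–12 experiments.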

Sialidase-3 [9] = molecular target: T2, Sialidase-3; experiment: Inhibition of human N-terminal MBP-fused NEU3 expressed in Escherichia coli using GM3 as substrate preincubated for 15 mins followed by substrate addition measured after 30 mins by fluorescence based assay
Procedure, shortened: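 GM3 hydrolysis in 0.1 M sodium acetate pH 4.5. Serially diluted inhibitors preincubated with enzyme 15 min at 0 °C, then GM3 added to 500 μM for 30 min at 37 °C. Quenched with fresh 0.2 M sodium borate pH 10.2, then malononitrile added to form a fluorescent adduct with freed sialic acid; ex 357/em 434 nm.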

[10] = molecular target: Sialidase-1 (Mus musculus) (UniProt O35657); experiment: Inhibition of NEU1 in C57BL6 mouse brain homogenate using 4MU-NANA as substrate at 150 uM after 30 mins; procedure, shortened: as §2
[11] = molecular target: Sialidase-1 (Mus musculus) (UniProt O35657); experiment: Inhibition of NEU1 in NEU3/NEU4 double knockout C57BL6 mouse brain homogenate up to 150 uM using 4MU-NANA as substrate after 30 mins; procedure, shortened: as §2
Sialidase-4 [12] = molecular target: T3, Sialidase-4; experiment: Inhibition of human N-terminal MBP-fused NEU4 expressed in Escherichia coli using GM3 as substrate preincubated for 15 mins followed by substrate addition measured after 30 mins by fluorescence based assay
[13] = Inhibition in C57BL6 mouse brain homogenate at 10 uM using 4MU-NANA as substrate after 30 mins relative to control
[14] = molecular target: Sialidase NEU1/NEU4 (Mus musculus) (UniProt O35657+Q8BZL1); experiment: Inhibition of NEU1/NEU4 in NEU3 knockout C57BL6 mouse brain homogenate up to 150 uM using 4MU-NANA as substrate after 30 mins relative to control; procedure, shortened: as §2
Sialidase-1 [15] = molecular target: T1, Sialidase-1; experiment: Inhibition of human CathA-IRES-6His-tagged NEU1 expressed in HEK293T cells using 4MU-NANA as substrate preincubated for 15 mins followed by substrate addition measured every minute for 30 mins by fluorescence based assay; type: cell-based; settings: hek-293t
Procedure, shortened: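 Ki determination. Enzyme preincubated with serially diluted inhibitor 15 min at 0 °C, then serial 4MU-NANA concentrations added.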

[16] = molecular target: Sialidase NEU3/NEU4 (Mus musculus) (UniProt Q9JMH7+Q8BZL1); experiment: Inhibition of NEU3/NEU4 in NEU1 knockout C57BL6 mouse brain homogenate using 4MU-NANA as substrate after 30 mins; procedure, shortened: as §2
Sequence of Sialidase NEU3/NEU4 (Mus musculus) (Q8BZL1 whole entry, looked up, the tested form may be a part): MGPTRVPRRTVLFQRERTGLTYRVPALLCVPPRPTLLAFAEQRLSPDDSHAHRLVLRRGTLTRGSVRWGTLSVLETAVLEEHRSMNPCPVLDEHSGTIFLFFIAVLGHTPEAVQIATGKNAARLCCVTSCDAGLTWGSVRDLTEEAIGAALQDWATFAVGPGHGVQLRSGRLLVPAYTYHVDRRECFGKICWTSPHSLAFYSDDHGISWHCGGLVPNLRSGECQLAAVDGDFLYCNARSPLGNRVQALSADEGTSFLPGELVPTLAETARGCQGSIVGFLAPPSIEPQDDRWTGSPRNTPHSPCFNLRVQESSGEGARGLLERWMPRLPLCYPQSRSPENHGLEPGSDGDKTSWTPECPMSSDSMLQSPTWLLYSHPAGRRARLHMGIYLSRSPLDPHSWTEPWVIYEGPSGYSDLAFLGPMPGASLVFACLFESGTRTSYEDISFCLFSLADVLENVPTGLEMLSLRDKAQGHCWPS
Sequence of Sialidase NEU3/NEU4 (Mus musculus) (Q9JMH7 whole entry, looked up, the tested form may be a part): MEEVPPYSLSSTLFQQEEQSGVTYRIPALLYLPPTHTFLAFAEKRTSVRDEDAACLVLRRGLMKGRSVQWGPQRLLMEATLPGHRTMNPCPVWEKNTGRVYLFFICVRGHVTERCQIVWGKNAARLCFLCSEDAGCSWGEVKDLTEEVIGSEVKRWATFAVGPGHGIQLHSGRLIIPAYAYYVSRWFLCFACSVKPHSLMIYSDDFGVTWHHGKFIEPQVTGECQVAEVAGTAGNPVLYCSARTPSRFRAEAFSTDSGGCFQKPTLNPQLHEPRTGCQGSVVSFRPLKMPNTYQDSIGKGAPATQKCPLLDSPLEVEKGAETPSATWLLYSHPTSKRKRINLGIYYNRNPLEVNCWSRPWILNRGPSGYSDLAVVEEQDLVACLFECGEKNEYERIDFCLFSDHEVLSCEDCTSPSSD

Sialidase-4 [17] = molecular target: T3, Sialidase-4; experiment: Inhibition of human N-terminal MBP-fused NEU4 expressed in Escherichia coli using 4MU-NANA as substrate preincubated for 15 mins followed by substrate addition measured every minute for 30 mins by fluorescence based assay
Sialidase-3 [18] = molecular target: T2, Sialidase-3; experiment: Inhibition of human N-terminal MBP-fused NEU3 expressed in Escherichia coli using 4MU-NANA as substrate preincubated for 15 mins followed by substrate addition measured every minute for 30 mins by fluorescence based assay

SMILES: CC(=O)N[C@H]1[C@H]([C@H](O)[C@H](O)Cn2cc(-c3ccc(C(=O)O)cc3)nn2)OC(C(=O)O)=C[C@@H]1NC(=N)N
- IC50 (Sialidase-1 [1]): > 500 µM
- IC50 (Sialidase-3 [2]): 0.61 µM
- IC50 (Sialidase-4 [3]): 24 µM

SMILES: CC(=O)N[C@H]1[C@H]([C@H](O)[C@H](O)Cn2cc(-c3ccc(CO)cc3)nn2)OC(C(=O)O)=C[C@@H]1O
- logD at 2 h, 10 µM [7]: < -1.5

SMILES: CC(=O)N[C@H]1[C@H]([C@H](O)[C@H](O)Cn2cc(-c3ccc(C(=O)O)cc3)nn2)OC(C(=O)O)=C[C@@H]1N
- IC50 (Sialidase-1 [1]): > 500 µM
- IC50 (Sialidase-3 [2]): > 500 µM
- IC50 (Sialidase-4 [3]): > 500 µM

Second part, the compound after the results:

- solubility kinetic at 24 h, 10000 µM [4]: 3.7 µg/mL (≈ 7.08 µM)
- solubility kinetic at 24 h, 10000 µM [5]: 3.2 µg/mL (≈ 6.12 µM)
- solubility kinetic at 24 h, 10000 µM ([6]; Tris-HCl buffer, pH 7.4, read-out: Kinetic_solubility): 13.8 µg/mL (≈ 26.4 µM)
- logD at 2 h, 10 µM [7]: 3.4
SMILES: CCOC(=O)C1=C[C@H](O)[C@@H](NC(C)=O)[C@H]([C@H](O)[C@H](O)Cn2cc(-c3ccc(-c4ccccc4)cc3)nn2)O1

- Activity [8]: 60%
- IC50 (Sialidase-3 [9]): 12 µM
- IC50 (Sialidase-1 [1]): > 500 µM
- IC50 (Sialidase-3 [2]): 0.7 µM
- inhibition [10]: inactive
- inhibition [11]: inactive
- IC50 (Sialidase-4 [3]): 0.52 µM
- IC50 (Sialidase-4 [12]): 3.7 µM
- inhibition [13]: < 70%
- inhibition [14]: 20%
- Ki (Sialidase-1 [15]): Not Active
- inhibition [16]: Active
- Ki (Sialidase-4 [17]): 0.26 µM
- Ki (Sialidase-3 [18]): 0.28 µM
SMILES: CC(=O)N[C@H]1[C@H]([C@H](O)[C@H](O)Cn2cc(-c3ccc(-c4ccccc4)cc3)nn2)OC(C(=O)O)=C[C@@H]1O

- IC50 (Sialidase-1 [1]): 240 µM
- IC50 (Sialidase-3 [2]): 1.1 µM
- IC50 (Sialidase-4 [3]): 3 µM
SMILES: CC(=O)N[C@H]1[C@H]([C@H](O)[C@H](O)Cn2cc(-c3ccc(C(=O)O)cc3)nn2)OC(C(=O)O)=C[C@@H]1O

- IC50 (Sialidase-1 [1]): > 500 µM
SMILES: CC(=O)N[C@H]1[C@H]([C@H](O)[C@H](O)Cn2cc(-c3ccc(Oc4ccccc4)cc3)nn2)OC(C(=O)O)=C[C@@H]1O

- solubility kinetic at 24 h, 10000 µM [4]: > 1 µg/mL
- solubility kinetic at 24 h, 10000 µM [5]: > 1 µg/mL
- Kinetic_solubility ([6]; buffer, pH 7.4, 10000 µM): 1.5 µg/mL
- logD at 2 h, 10 µM [7]: 2.3
SMILES: COC(=O)C1=C[C@H](O)[C@@H](NC(C)=O)[C@H]([C@H](O)[C@H](O)Cn2cc(-c3ccc(-c4ccccc4)cc3)nn2)O1
